Source: ChEMBL document CHEMBL1142416, “Pharmacological exploitation of the peroxisome proliferator-activated receptor gamma agonist ciglitazone to develop a novel class of androgen receptor-ablative agents” (J Med Chem, 2008)
Calls of active or inactive are those of the source. The rule behind the calls is not given here.

How the values were obtained:
LNCaP [1] = experiment: Inhibition of androgen receptor protein expression in human LNCaP cells after 72 hrs by Western blotting; assay type: functional, cell-based
In short: (§1)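 LNCaP cells (1×10⁶/T25 flask) were exposed in 10% FBS-supplemented medium; dose series ran 72 h. Protein extracts were resolved on 10% SDS-PAGE and transferred to nitrocellulose, then blocked in 5% milk/TBST. Blots were probed overnight at 4°C with mouse anti-AR or anti-β-actin (1:1000), then HRP goat anti-mouse (1:2500, 1 h), and detected by enhanced chemiluminescence.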

LNCaP [2] = experiment: Suppression of androgen receptor protein expression in human LNCaP cells at 60 uM by Western blotting; assay type: functional, cell-based; in short: as §1
LNCaP [3] = experiment: Suppression of androgen receptor mRNA expression in human LNCaP cells at 60 uM by RT-PCR; assay type: functional, cell-based
In short: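 LNCaP cells (1×10⁶/T25 flask) were treated in 10% FBS-supplemented medium for various times. Total RNA was isolated and 6 μg reverse-transcribed. AR and β-actin (reference) were amplified by PCR with gene-specific primers, and products were resolved on 1.5% agarose gels.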

LNCaP [4] = experiment: Suppression of androgen receptor protein expression in human LNCaP cells at 30 uM by Western blotting; assay type: functional, cell-based; in short: as §1
LNCaP [5] = experiment: Cell cycle arrest in human LNCaP cells assessed as accumulation at G2/M phase at 1 uM after 72 hrs; assay type: functional
In short: (§2)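 LNCaP cells were plated at 2.5 × 10⁶ cells/well and treated at the stated concentrations for 72 h. They were washed in PBS, trypsinized and fixed in ice-cold 80% ethanol overnight at 4°C. Staining used propidium iodide (50 μg/ml) with RNase A (100 units/ml) in PBS. Phase distribution was measured by flow cytometry; values are the mean of two independent determinations.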

LNCaP [6] = experiment: Induction of apoptosis in human LNCaP cells assessed as PARP cleavage after 72 hrs; assay type: functional, cell-based
In short: (§3)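 LNCaP cells were treated over a dose range for 72 h. Lysates were prepared with protease/phosphatase inhibitors and run on 10% SDS-PAGE, then transferred to nitrocellulose. PARP cleavage and caspase-3 and caspase-7 processing were detected by immunoblot with chemiluminescence.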

LNCaP [7] = experiment: Cell cycle arrest in human LNCaP cells assessed as accumulation at G2/M phase at 10 uM after 72 hrs; assay type: functional; in short: as §2
LNCaP [8] = experiment: Inhibition of androgen receptor mRNA expression in human LNCap cells after 72 hrs; assay type: functional, cell-based; details: in the assay text read “protein expression” for “mRNA expression”
PC-3 [9] = experiment: Antitumor activity against androgen non-responsive human PC3 cells by MTT assay at 48 hrs; assay type: functional, cell-based; details: PC-3, 48 h
In short: (§4)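 LNCaP or PC-3 cells were seeded at 6000/well in 10% FBS RPMI 1640 for 24 h. They were then treated at various concentrations in 5% FBS RPMI 1640 for 48 or 72 h, with DMSO-matched controls. MTT (0.5 mg/ml) was added for 2 h at 37°C and the dye solubilized in DMSO. A570 was read in six replicates, and IC50 was taken from dose-response.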

LNCaP [10] = experiment: Induction of apoptosis in human LNCaP cells assessed as caspase 3 activation after 72 hrs; assay type: functional, cell-based; in short: as §3
LNCaP [11] = experiment: Cell cycle arrest in human LNCaP cells assessed as accumulation at S phase at 5 uM after 72 hrs; assay type: functional; in short: as §2
LNCaP [12] = experiment: Cell cycle arrest in human LNCaP cells assessed as accumulation at S phase at 7.5 uM after 72 hrs; assay type: functional; in short: as §2
LNCaP [13] = experiment: Cell cycle arrest in human LNCaP cells assessed as accumulation at S phase at 1 uM after 72 hrs; assay type: functional; in short: as §2
LNCaP [14] = experiment: Cell cycle arrest in human LNCaP cells assessed as accumulation at subG1 phase at 5 uM after 72 hrs; assay type: functional; in short: as §2
LNCaP [15] = experiment: Cell cycle arrest in human LNCaP cells assessed as accumulation at G2/M phase at 2.5 uM after 72 hrs; assay type: functional; in short: as §2
LNCaP [16] = experiment: Cell cycle arrest in human LNCaP cells assessed as accumulation at subG1 phase at 7.5 uM after 72 hrs; assay type: functional; in short: as §2
LNCaP [17] = experiment: Cell cycle arrest in human LNCaP cells assessed as accumulation at S phase at 2.5 uM after 72 hrs; assay type: functional; in short: as §2
LNCaP [18] = experiment: Induction of apoptosis in human LNCaP cells assessed as caspase 7 activation after 72 hrs; assay type: functional, cell-based; in short: as §3
LNCaP [19] = experiment: Cell cycle arrest in human LNCaP cells assessed as accumulation at G1 phase at 1 uM after 72 hrs; assay type: functional; in short: as §2
LNCaP [20] = experiment: Cell cycle arrest in human LNCaP cells assessed as accumulation at subG1 phase at 2.5 uM after 72 hrs; assay type: functional; in short: as §2
LNCaP [21] = experiment: Antitumor activity against androgen responsive human LNCaP cells by MTT assay at 48 hrs; assay type: functional, cell-based; in short: as §4
LNCaP [22] = experiment: Antitumor activity against androgen responsive human LNCaP cells by MTT assay at 72 hrs; assay type: functional, cell-based; in short: as §4
LNCaP [23] = experiment: Cell cycle arrest in human LNCaP cells assessed as accumulation at G1 phase at 10 uM after 72 hrs; assay type: functional; in short: as §2
LNCaP [24] = experiment: Cell cycle arrest in human LNCaP cells assessed as accumulation at G2/M phase at 7.5 uM after 72 hrs; assay type: functional; in short: as §2
PC-3 [25] = experiment: Antitumor activity against androgen non-responsive human PC3 cells by MTT assay at 72 hrs; assay type: functional, cell-based; details: PC-3, 72 h; in short: as §4
LNCaP [26] = experiment: Cell cycle arrest in human LNCaP cells assessed as accumulation at subG1 phase at 10 uM after 72 hrs; assay type: functional; in short: as §2
LNCaP [27] = experiment: Cell cycle arrest in human LNCaP cells assessed as accumulation at G1 phase at 7.5 uM after 72 hrs; assay type: functional; in short: as §2
LNCaP [28] = experiment: Cell cycle arrest in human LNCaP cells assessed as accumulation at subG1 phase at 1 uM after 72 hrs; assay type: functional; in short: as §2
LNCaP [29] = experiment: Decrease in androgen receptor protein expression in human LNCaP cells at 5 uM after 48 hrs by immunocytochemical method; assay type: functional, cell-based
In short: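 LNCaP cells were seeded on coverslips (2.5 × 10⁵/well) for 24 h, then exposed to 5 μM for 48 h. They were fixed and permeabilized with 0.1% Triton X-100 in PBS for 1 h. Mouse anti-AR (1:100) was applied for 12 h at room temperature, then Alexa Fluor 488 goat anti-mouse IgG (1:100) for 2 h. Nuclei were counterstained with DAPI and slides imaged by microscopy.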

LNCaP [30] = experiment: Cell cycle arrest in human LNCaP cells assessed as accumulation at G1 phase at 5 uM after 72 hrs; assay type: functional; in short: as §2
LNCaP [31] = experiment: Cell cycle arrest in human LNCaP cells assessed as accumulation at G1 phase at 2.5 uM after 72 hrs; assay type: functional; in short: as §2
LNCaP [32] = experiment: Cell cycle arrest in human LNCaP cells assessed as accumulation at S phase at 10 uM after 72 hrs; assay type: functional; in short: as §2
LNCaP [33] = experiment: Cell cycle arrest in human LNCaP cells assessed as accumulation at G2/M phase at 5 uM after 72 hrs; assay type: functional; in short: as §2

CC1(CN2C(=O)SC(Cc3ccc(O)c(C(F)(F)F)c3)C2=O)CCCCC1 (configuration not stated)
Activity (LNCaP [1]): Dose-dependent effect

CC1(COc2cccc(/C=C3\SC(=O)NC3=O)c2)CCCCC1
Activity (LNCaP [1]): Dose-dependent effect

CC1(COc2ccc(CC3SC(=O)NC3=O)cc2)CCCCC1 (configuration not stated)
Activity (LNCaP [2]): Active | Activity (LNCaP [3]): Active

CC1(COc2ccc(/C=C3\SC(O)=NC3=O)cc2)CCCCC1
Activity (LNCaP [4]): Active

CC1(CN2C(=O)S/C(=C\c3ccc(O)c(C(F)(F)F)c3)C2=O)CCCCC1
Activity (LNCaP [5]): 14% | Activity (LNCaP [6]): Dose-dependent effect | Activity (LNCaP [7]): 0% | Activity (LNCaP [8]): Active | IC50 (PC-3 [9]): 15 µM | Activity (LNCaP [10]): Dose-dependent effect | Activity (LNCaP [11]): 18% | Activity (LNCaP [12]): 15% | Activity (LNCaP [13]): 19% | Activity (LNCaP [14]): 10% | Activity (LNCaP [15]): 14% | Activity (LNCaP [16]): 20% | Activity (LNCaP [17]): 19% | Activity (LNCaP [18]): Dose-dependent effect | Activity (LNCaP [19]): 66% | Activity (LNCaP [20]): 2% | IC50 (LNCaP [21]): 8 µM | IC50 (LNCaP [22]): 3 µM | Activity (LNCaP [23]): 51% | Activity (LNCaP [24]): 2% | IC50 (PC-3 [25]): 12 µM | Activity (LNCaP [26]): 28% | Activity (LNCaP [27]): 63% | Activity (LNCaP [28]): 1% | Activity (LNCaP [29]): Active | Activity (LNCaP [30]): 69% | Activity (LNCaP [31]): 65% | Activity (LNCaP [32]): 21% | IC50 (LNCaP [1]): 2 µM | Activity (LNCaP [33]): 3%

CC1(CN2C(=O)S/C(=C\c3ccc(O)cc3)C2=O)CCCCC1
Activity (LNCaP [1]): Dose-dependent effect

CC1(CN2C(=O)S/C(=C\c3cc(Br)c(O)c(Br)c3)C2=O)CCCCC1
Activity (LNCaP [6]): Dose-dependent effect | Activity (LNCaP [8]): Active | Activity (LNCaP [10]): Dose-dependent effect | Activity (LNCaP [18]): Dose-dependent effect | IC50 (LNCaP [1]): 4 µM

CCOc1cc(/C=C2\SC(=O)NC2=O)ccc1OCC1(C)CCCCC1
Activity (LNCaP [1]): Dose-dependent effect
